# pIC50: −log10 of the molar value.
# How the values were obtained:
# [1] = tested on: PC-3; assay: Antiproliferative activity against human PC-3 cells assessed as reduction in cell viability measured after 48 hrs by MTT assay; assay type: functional, cell-based; conditions: PC-3, 48 h
# Procedure, shortened: (§1)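 Cells were grown at 37 °C in 5% CO2 in medium with 10% FBS: RPMI-1640 for A549, DU-145 and HepG2, and DMEM/F12 for PC-3. They were seeded at 5×10^3/well. At 70–80% confluence they were exposed to a concentration range diluted from a 60 mM DMSO stock for 48 h at 37 °C, with 0.1% DMSO as vehicle. MTT 5 mg/mL stock was added for 4 h, formazan dissolved in DMSO, A570 read, and % inhibition calculated against control. IC50 was taken from the concentration series.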
# [2] = tested on: A549; assay: Antiproliferative activity against human A549 cells assessed as reduction in cell viability measured after 48 hrs by MTT assay; assay type: functional, cell-based; conditions: A549, 48 h; procedure, shortened: as §1
# [3] = tested on: HepG2; assay: Antiproliferative activity against human HepG2 cells assessed as reduction in cell viability measured after 48 hrs by MTT assay; assay type: functional, cell-based; conditions: HepG2, 48 h; procedure, shortened: as §1
# [4] = tested on: DU-145; assay: Antiproliferative activity against human DU-145 cells assessed as reduction in cell viability measured after 48 hrs by MTT assay; assay type: functional, cell-based; conditions: DU-145, 48 h; procedure, shortened: as §1
# [5] = Cytotoxicity against African green monkey Vero cells assessed as reduction in cell viability measured after 48 hrs by MTT assay; assay type: toxicity, cell-based; conditions: African green monkey (Chlorocebus sabaeus)
# [6] = Selectivity index, ratio of IC50 for cytotoxicity against African green monkey Vero cells to IC50 for antiproliferative activity against human PC-3 cells; assay type: toxicity, cell-based; conditions: Vero cells versus PC-3 cells, read-out: Ratio IC50
# [7] = Selectivity index, ratio of IC50 for cytotoxicity against African green monkey Vero cells to IC50 for antiproliferative activity against human A549 cells; assay type: toxicity, cell-based; conditions: Vero cells versus A549 cells, read-out: Ratio IC50
# [8] = Selectivity index, ratio of IC50 for cytotoxicity against African green monkey Vero cells to IC50 for antiproliferative activity against human HepG2 cells; assay type: toxicity, cell-based; conditions: Vero cells versus HepG2 cells, read-out: Ratio IC50
# [9] = Selectivity index, ratio of IC50 for cytotoxicity against African green monkey Vero cells to IC50 for antiproliferative activity against human DU-145 cells; assay type: toxicity, cell-based; conditions: Vero cells versus DU-145 cells, read-out: Ratio IC50
# [10] = biological target: Epidermal growth factor receptor (Homo sapiens, UniProt P00533); assay: Inhibition of wild type EGFR (unknown origin) incubated for 40 mins by Kinase Glo Max reagent based luminescence analysis
# [11] = biological target: Epidermal growth factor receptor (Homo sapiens, UniProt P00533, T790M); assay: Inhibition of EGFR T790M mutant (unknown origin) incubated for 40 mins by Kinase Glo Max reagent based luminescence analysis
# [12] = tested on: HepG2; assay: Induction of cell cycle arrest in human HepG2 cells assessed as accumulation of cell debris at 0.11 uM incubated for 24 hrs by propidium iodide staining based flow cytometry (reference value: 0.12%); assay type: functional
# Procedure, shortened: (§2)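 HepG2 cells were seeded, incubated overnight at 37 °C and, at 70–80% confluence, treated 24 h with 0.11, 0.22 or 0.44 µM in fresh medium; untreated cells served as control. Cells were then digested, washed in PBS and fixed in pre-cooled 75% ethanol at 4 °C for over 18 h. Staining used propidium iodide 50 µg/mL plus RNase 50 µg/mL for 30 min at 37 °C, and DNA content was read by flow cytometry.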
# [13] = tested on: HepG2; assay: Induction of cell cycle arrest in human HepG2 cells assessed as accumulation of cells at G0/G1 phase at 0.11 uM incubated for 24 hrs by propidium iodide staining based flow cytometry (reference value: 35.61%); assay type: functional; procedure, shortened: as §2
# [14] = tested on: HepG2; assay: Induction of cell cycle arrest in human HepG2 cells assessed as accumulation of cells at G2/M phase at 0.11 uM incubated for 24 hrs by propidium iodide staining based flow cytometry (reference value: 18.81%); assay type: functional; procedure, shortened: as §2
# [15] = tested on: HepG2; assay: Induction of cell cycle arrest in human HepG2 cells assessed as accumulation of cells at S phase at 0.11 uM incubated for 24 hrs by propidium iodide staining based flow cytometry (reference value: 46.98%); assay type: functional; procedure, shortened: as §2
# [16] = tested on: HepG2; assay: Induction of cell cycle arrest in human HepG2 cells assessed as accumulation of cell debris at […] incubated for 24 hrs by propidium iodide staining based flow cytometry (reference value: 0.12%); assay type: functional; conditions: dose 0.22 µM
# [17] = tested on: HepG2; assay: Induction of cell cycle arrest in human HepG2 cells assessed as accumulation of cells at G0/G1 phase at […] incubated for 24 hrs by propidium iodide staining based flow cytometry (reference value: 35.61%); assay type: functional; conditions: dose 0.22 µM
# [18] = tested on: HepG2; assay: Induction of cell cycle arrest in human HepG2 cells assessed as accumulation of cells at G2/M phase at […] incubated for 24 hrs by propidium iodide staining based flow cytometry (reference value: 18.81%); assay type: functional; conditions: dose 0.22 µM
# [19] = tested on: HepG2; assay: Induction of cell cycle arrest in human HepG2 cells assessed as accumulation of cells at S phase at […] incubated for 24 hrs by propidium iodide staining based flow cytometry (reference value: 46.98%); assay type: functional; conditions: dose 0.22 µM
# [20] = tested on: HepG2; assay: Induction of cell cycle arrest in human HepG2 cells assessed as accumulation of cell debris at 0.44 uM incubated for 24 hrs by propidium iodide staining based flow cytometry (reference value: 0.12%); assay type: functional; procedure, shortened: as §2
# [21] = tested on: HepG2; assay: Induction of cell cycle arrest in human HepG2 cells assessed as accumulation of cells at G0/G1 phase at 0.44 uM incubated for 24 hrs by propidium iodide staining based flow cytometry (reference value: 35.61%); assay type: functional; procedure, shortened: as §2
# [22] = tested on: HepG2; assay: Induction of cell cycle arrest in human HepG2 cells assessed as accumulation of cells at G2/M phase at 0.44 uM incubated for 24 hrs by propidium iodide staining based flow cytometry (reference value: 18.81%); assay type: functional; procedure, shortened: as §2
# [23] = tested on: HepG2; assay: Induction of cell cycle arrest in human HepG2 cells assessed as accumulation of cells at S phase at 0.44 uM incubated for 24 hrs by propidium iodide staining based flow cytometry (reference value: 46.98%); assay type: functional; procedure, shortened: as §2
# [24] = tested on: HepG2; assay: Induction of apoptosis in human HepG2 cells assessed as viable cells at 0.11 uM incubated for 24 hrs by AnnexinV-FITC/PI staining based flow cytometry (reference value: 96.94%); assay type: functional; conditions: read-out: Activity
# [25] = tested on: HepG2; assay: Induction of apoptosis in human HepG2 cells assessed as early apoptotic cells at 0.11 uM incubated for 24 hrs by AnnexinV-FITC/PI staining based flow cytometry (reference value: 2.91%); assay type: functional
# [26] = tested on: HepG2; assay: Induction of apoptosis in human HepG2 cells assessed as late apoptotic cells at 0.11 uM incubated for 24 hrs by AnnexinV-FITC/PI staining based flow cytometry (reference value: 0.032%); assay type: functional
# [27] = tested on: HepG2; assay: Induction of apoptosis in human HepG2 cells assessed as necrotic cells at 0.11 uM incubated for 24 hrs by AnnexinV-FITC/PI staining based flow cytometry (reference value: 0.12%); assay type: functional
# [28] = tested on: HepG2; assay: Induction of apoptosis in human HepG2 cells assessed as viable cells at […] incubated for 24 hrs by AnnexinV-FITC/PI staining based flow cytometry (reference value: 96.94%); assay type: functional; conditions: dose 0.22 µM, read-out: Activity
# [29] = tested on: HepG2; assay: Induction of apoptosis in human HepG2 cells assessed as early apoptotic cells at […] incubated for 24 hrs by AnnexinV-FITC/PI staining based flow cytometry (reference value: 2.91%); assay type: functional; conditions: dose 0.22 µM
# [30] = tested on: HepG2; assay: Induction of apoptosis in human HepG2 cells assessed as late apoptotic cells at […] incubated for 24 hrs by AnnexinV-FITC/PI staining based flow cytometry (reference value: 0.032%); assay type: functional; conditions: dose 0.22 µM
# [31] = tested on: HepG2; assay: Induction of apoptosis in human HepG2 cells assessed as necrotic cells at […] incubated for 24 hrs by AnnexinV-FITC/PI staining based flow cytometry (reference value: 0.12%); assay type: functional; conditions: dose 0.22 µM
# [32] = tested on: HepG2; assay: Induction of apoptosis in human HepG2 cells assessed as viable cells at 0.44 uM incubated for 24 hrs by AnnexinV-FITC/PI staining based flow cytometry (reference value: 96.94%); assay type: functional; conditions: read-out: Activity
# [33] = tested on: HepG2; assay: Induction of apoptosis in human HepG2 cells assessed as early apoptotic cells at 0.44 uM incubated for 24 hrs by AnnexinV-FITC/PI staining based flow cytometry (reference value: 2.91%); assay type: functional
# [34] = tested on: HepG2; assay: Induction of apoptosis in human HepG2 cells assessed as late apoptotic cells at 0.44 uM incubated for 24 hrs by AnnexinV-FITC/PI staining based flow cytometry (reference value: 0.032%); assay type: functional
# [35] = tested on: HepG2; assay: Induction of apoptosis in human HepG2 cells assessed as necrotic cells at 0.44 uM incubated for 24 hrs by AnnexinV-FITC/PI staining based flow cytometry (reference value: 0.12%); assay type: functional
# Sequence of Epidermal growth factor receptor (Homo sapiens, UniProt P00533, T790M) (P00533 25-1210 T790M limits assumed): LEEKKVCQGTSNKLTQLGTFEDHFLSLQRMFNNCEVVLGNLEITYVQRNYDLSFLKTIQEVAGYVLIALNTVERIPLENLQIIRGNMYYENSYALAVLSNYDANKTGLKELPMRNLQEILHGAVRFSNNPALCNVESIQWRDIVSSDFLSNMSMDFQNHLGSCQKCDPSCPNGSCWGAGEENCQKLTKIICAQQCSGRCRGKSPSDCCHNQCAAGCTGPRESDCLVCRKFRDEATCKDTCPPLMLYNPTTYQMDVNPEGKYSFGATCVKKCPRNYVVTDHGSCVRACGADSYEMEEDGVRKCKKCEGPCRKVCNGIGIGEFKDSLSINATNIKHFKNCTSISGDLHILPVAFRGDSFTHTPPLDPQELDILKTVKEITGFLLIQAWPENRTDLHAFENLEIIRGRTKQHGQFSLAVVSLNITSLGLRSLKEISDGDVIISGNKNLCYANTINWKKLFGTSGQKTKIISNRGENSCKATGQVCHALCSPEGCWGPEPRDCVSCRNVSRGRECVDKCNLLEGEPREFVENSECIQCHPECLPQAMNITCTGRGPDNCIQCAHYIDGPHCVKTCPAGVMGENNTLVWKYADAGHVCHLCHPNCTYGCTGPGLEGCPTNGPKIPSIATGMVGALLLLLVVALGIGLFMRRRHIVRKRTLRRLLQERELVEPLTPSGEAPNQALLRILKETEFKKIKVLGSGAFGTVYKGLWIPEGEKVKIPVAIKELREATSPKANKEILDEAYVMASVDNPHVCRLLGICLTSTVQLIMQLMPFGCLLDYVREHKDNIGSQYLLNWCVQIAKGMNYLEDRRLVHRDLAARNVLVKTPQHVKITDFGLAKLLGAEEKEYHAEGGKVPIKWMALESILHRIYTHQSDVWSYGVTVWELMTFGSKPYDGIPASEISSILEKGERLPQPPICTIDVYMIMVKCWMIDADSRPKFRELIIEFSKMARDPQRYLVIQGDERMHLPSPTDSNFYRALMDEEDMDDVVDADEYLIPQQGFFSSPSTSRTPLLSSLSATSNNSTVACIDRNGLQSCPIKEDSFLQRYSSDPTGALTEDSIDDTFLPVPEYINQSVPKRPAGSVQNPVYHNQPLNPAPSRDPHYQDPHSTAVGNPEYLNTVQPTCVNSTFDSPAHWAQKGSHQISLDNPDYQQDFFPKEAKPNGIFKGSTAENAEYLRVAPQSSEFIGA
# Sequence of Epidermal growth factor receptor (Homo sapiens, UniProt P00533) (P00533 whole entry): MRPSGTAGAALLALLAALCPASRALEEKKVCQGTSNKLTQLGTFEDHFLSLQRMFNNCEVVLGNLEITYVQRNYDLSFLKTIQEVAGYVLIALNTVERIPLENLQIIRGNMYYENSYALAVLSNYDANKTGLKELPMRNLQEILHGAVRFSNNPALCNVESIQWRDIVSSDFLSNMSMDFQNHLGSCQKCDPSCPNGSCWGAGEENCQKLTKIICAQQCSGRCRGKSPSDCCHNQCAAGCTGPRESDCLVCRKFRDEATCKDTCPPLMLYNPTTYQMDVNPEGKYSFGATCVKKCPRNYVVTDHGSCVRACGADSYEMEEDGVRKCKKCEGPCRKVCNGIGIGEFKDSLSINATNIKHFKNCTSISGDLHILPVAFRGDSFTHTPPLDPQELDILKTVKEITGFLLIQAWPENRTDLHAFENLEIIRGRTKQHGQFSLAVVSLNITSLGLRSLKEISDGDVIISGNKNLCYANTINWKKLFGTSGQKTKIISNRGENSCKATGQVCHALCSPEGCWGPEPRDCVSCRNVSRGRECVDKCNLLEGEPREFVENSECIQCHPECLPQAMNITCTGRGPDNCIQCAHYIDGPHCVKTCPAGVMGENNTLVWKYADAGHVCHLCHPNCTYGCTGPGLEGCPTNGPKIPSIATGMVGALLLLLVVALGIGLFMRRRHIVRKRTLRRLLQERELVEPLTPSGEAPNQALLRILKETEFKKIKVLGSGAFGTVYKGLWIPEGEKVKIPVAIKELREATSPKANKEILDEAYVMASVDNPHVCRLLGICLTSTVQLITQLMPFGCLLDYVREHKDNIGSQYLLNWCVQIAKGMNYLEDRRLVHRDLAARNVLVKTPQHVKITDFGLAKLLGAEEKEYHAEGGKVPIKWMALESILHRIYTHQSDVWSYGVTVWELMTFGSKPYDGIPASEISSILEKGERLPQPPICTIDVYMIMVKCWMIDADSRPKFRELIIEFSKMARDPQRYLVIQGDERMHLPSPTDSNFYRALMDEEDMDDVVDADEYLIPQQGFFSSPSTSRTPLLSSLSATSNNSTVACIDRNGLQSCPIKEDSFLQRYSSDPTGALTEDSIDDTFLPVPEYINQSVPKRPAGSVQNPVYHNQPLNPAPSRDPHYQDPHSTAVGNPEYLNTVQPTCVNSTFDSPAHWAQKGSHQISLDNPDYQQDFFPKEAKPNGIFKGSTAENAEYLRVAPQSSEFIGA
compound,measurement,setting,value
COc1cc(-c2nc(-c3ccc(-c4nc(-c5nnc(-c6ccncc6)o5)c[nH]4)cc3)no2)cc(OC)c1OC,pIC50,[1],6.92
same,pIC50,[2],6.89
same,pIC50,[3],6.96
same,pIC50,[4],6.37
same,IC50 at 48 h,[5],> 14000 nM
same,selectivity ratio,[6],117
same,selectivity ratio,[7],108
same,selectivity ratio,[8],127
same,selectivity ratio,[9],32.5
same,pIC50,[10],6.99
same,pIC50,[11],5.96
same,Activity,[12],0.71%
same,Activity,[13],37.51%
same,Activity,[14],23.99%
same,Activity,[15],38.98%
same,Activity,[16],6.72%
same,Activity,[17],36.01%
same,Activity,[18],34.03%
same,Activity,[19],31.16%
same,Activity,[20],41.32%
same,Activity,[21],35.02%
same,Activity,[22],47.32%
same,Activity,[23],19.22%
same,viability at 0.11 µM,[24],79.6%
same,Activity,[25],11.32%
same,Activity,[26],8.96%
same,Activity,[27],0.14%
same,viability at […],[28],65.4%
same,Activity,[29],12.33%
same,Activity,[30],21.78%
same,Activity,[31],0.456%
same,viability at 0.44 µM,[32],53.3%
same,Activity,[33],18.23%
same,Activity,[34],27.92%
same,Activity,[35],0.563%

# From ChEMBL document CHEMBL5634209, “Computational design, synthesis, and assessment of 3-(4-(4-(1,3,4-oxadiazol-2-yl)-1H-imidazol-2-yl)phenyl)-1,2,4-oxadiazole derivatives as effective epidermal growth factor receptor inhibitors: a prospective strategy for anticancer therapy” (RSC Med Chem, 2024)
